# High-throughput results deposited in PubChem by several laboratories.
# In the library only some 2.4% were active in any assay of this set; here they are far more common.
# GASC-1 inh – inhibitors of GASC-1 histone demethylase, primary screen, biochemical, fluorescence, DELFIA europium | Lysine-specific demethylase 4C (Homo sapiens), Q9H3R0 | GST-JMJD2C(1-420) H3K9me3 demethylation | inhibition, % at 2.35 µM | hit rate 0.069% among 330,000;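 active = more than half of a compound's replicate wells show inhibition beyond 50%, single wells judged on their own value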;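 also: signal counts dimethyl H3K9 product captured on neutravidin plate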
# mABHD4 FP – ABHD4 inhibitors, primary screen, biochemical, fluorescence polarization, mouse; (Lyso)-N-acylphosphatidylethanolamine lipase (Mus musculus), Q8VD66; purified mABHD4, FP-Rh probe fluorescence polarization; inhibition, % at 8.92 µM; hit rate 0.54% among 370,000;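 active = inhibition exceeding the mean over every tested compound plus 3 SD, cut at about 30% in these data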
#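 Assay system: mouse ABHD4 enzyme, wild type / Also added: fluorescent activity-based probe FP-Rh / Doses: single nominal dose of 8.92 µM, 0.89% DMSO final / Timing: 45 min compound pre-incubation plus 60 min probe step, 25 °C / Signal: FP readout, ex 525 nm / em 598 nm / Control set: S159A mutant/DMSO as 100%, compound-well median as 0%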
# HTRA1 inh – HTRA1 serine protease inhibitors, primary screen, biochemical, fluorescence polarization, HTS; inhibition, % at 5.96 µM; AID 504803, 2011; Q92743; recombinant HTRA1, FP-rhodamine activity-based probe; hit rate 0.5% among 340,000; in the data active = inhibition above about 36%
# PRMT1 inh – PRMT1 methyltransferase inhibitors, primary screen, biochemical, fluorescence polarization; inhibition, % at 2.79 µM; hit rate 1.3% among 370,000; recombinant PRMT1, activity-based probe fluorescence polarization; Protein arginine N-methyltransferase 1 (Homo sapiens), Q99873;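 active = inhibition above about 21% made by adding two undisclosed values, limit read from the data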
# SIAE inh – human SIAE inhibitors, primary screen, biochemical, fluorescence polarization, FP-Rh probe, 1536-well HTS; hit rate 0.69% among 370,000; Sialate O-acetylesterase (Homo sapiens), Q9HAT2; inhibition, % at 9.66 µM; SIAE FP-Rh probe binding; AID 1053197, 2014;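 active = inhibition above a cutoff: mean of compounds within the control limits plus 3 SD of those, cut at about 17% in these data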
# Target sequence (Q9HAT2 whole entry, looked up): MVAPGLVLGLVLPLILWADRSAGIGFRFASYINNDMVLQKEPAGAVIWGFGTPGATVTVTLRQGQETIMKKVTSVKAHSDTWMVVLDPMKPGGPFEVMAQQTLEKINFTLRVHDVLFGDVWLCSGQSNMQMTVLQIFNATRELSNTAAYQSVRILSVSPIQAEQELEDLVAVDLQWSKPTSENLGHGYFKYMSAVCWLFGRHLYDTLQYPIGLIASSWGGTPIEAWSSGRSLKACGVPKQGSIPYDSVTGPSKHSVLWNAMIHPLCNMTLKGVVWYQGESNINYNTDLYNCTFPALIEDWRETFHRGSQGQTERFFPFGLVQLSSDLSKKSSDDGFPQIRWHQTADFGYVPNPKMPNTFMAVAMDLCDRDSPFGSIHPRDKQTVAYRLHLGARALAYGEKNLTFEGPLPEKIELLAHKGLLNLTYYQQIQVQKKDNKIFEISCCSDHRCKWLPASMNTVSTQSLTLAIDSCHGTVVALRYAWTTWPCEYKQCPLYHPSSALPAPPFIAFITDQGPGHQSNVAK
# HTRA1 inh conf – HTRA1 protease inhibitors, retest, confirmation, biochemical, fluorescence polarization; recombinant HTRA1, FP-rhodamine activity-based probe; inhibition, % at 5.96 µM; hit rate 66% among 1,600; shares compounds with HTRA1 inh; AID 540248, 2011;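 active = mean inhibition over three repeats above a set limit taken from the earlier primary screen, cut at about 37% in these data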;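 also: inhibitors block probe binding so polarization drops and inhibition rises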
# PRMT1 inh conf – PRMT1 methyltransferase inhibitors, confirmation, biochemical, fluorescence polarization, triplicate. shares compounds with PRMT1 inh. recombinant His-PRMT1, activity-based probe fluorescence polarization. inhibition, % at 2.79 µM. hit rate 42% among 3,300. AID 687036, 2013;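 active = mean inhibition across replicates above the hit cutoff derived for the earlier primary screen, cut at about 22% in these data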
# ABHD4 confirm – ABHD4 inhibitors, retest, confirmation, biochemical, fluorescence polarization, mouse | purified mABHD4, FP-Rh probe fluorescence polarization | inhibition, % at 8.92 µM | shares compounds with mABHD4 FP | hit rate 55% among 1,800;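 active = mean inhibition across replicates above the hit cutoff set in the primary screen, cut at about 30% in these data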
# Numbers stand for hits; i = inactive; nt = no result given.
SMILES,GASC-1 inh,mABHD4 FP,HTRA1 inh,PRMT1 inh,SIAE inh,HTRA1 inh conf,ABHD4 confirm,others
O=c1c2ccccc2nc(/C=C/c2ccc(O)c(O)c2)n1-c1ccccc1,i,i,64.4,i,i,87.1,nt,
C/C(=N/OC(=O)N(C)C)c1ncc(C(F)(F)F)cc1N1CCOCC1,i,i,i,i,i,nt,nt,
CCCCn1c(O)c(/C(C)=N/NC(=O)Nc2ccccc2)c(=O)[nH]c1=O,i,i,i,i,i,nt,nt,
CCN(CC)C(=O)c1ccc(NC(=O)c2cccc(S(=O)(=O)N3CCN(Cc4ccccc4)CC3)c2)cc1,i,i,i,i,i,nt,nt,
O=c1[nH]c(=S)n(C2CC2)c(O)c1/C=N/Nc1cccc2ccccc12,i,i,40.9,i,i,i,nt,
O=C1C=C(N2CC2)c2ccccc2C1=O,nt,66.5,50.7,i,i,i,30.0,
CN(C)C(=O)Oc1ccc(OCc2nc3ccccc3[nH]2)cc1,i,i,i,i,i,nt,nt,
CCCCCCNC(=O)N[C@H](Cc1ccc(O)cc1)C(=O)NCCC[C@H]1CN2C(=NC[C@H]2CCC)N1CC1CCC1,i,nt,nt,nt,nt,nt,nt,
C=CCn1c(O)c(C=Nc2ccc(N(CC)CC)cc2)c(=O)[nH]c1=O,i,56.7,36.2,22.4,i,i,i,
CCCN1CCc2cc(O)cc3c2[C@H]1Cc1ccc(O)c(O)c1-3,i,68.7,61.9,76.7,i,48.4,29.6,
O=C1c2ccccc2-c2cc3ccccc3cc21,nt,i,i,i,i,nt,nt,
CCN(CC)C(=O)c1ccc2c(c1)C1C=CCC1C(C(=O)O)N2 (stereo unspecified),i,53.7,59.3,49.0,i,54.6,nt,
CC1=C(O)C(=O)C=C2C1=CC=C1C2(C)CCC2(C)C3CC(C)(C(=O)O)CCC3(C)CCC12C (stereo unspecified),nt,49.4,48.2,34.7,i,44.5,48.4,PRMT1 inh conf=49.8
C[n+]1c(-c2ccccc2)c2cc(N)ccc2c2ccc(N)cc21,i,75.1,96.6,66.0,49.4,123.2,111.0,
CCCCCCCCCCCCCCCC[N+](C)(C)C,i,31.6,54.2,i,i,77.6,54.8,
COC(=O)C1=C(c2ccc(F)cc2F)C[C@@H]2CC[C@H]1N2C(=O)N1CCCCC1,i,i,i,i,i,nt,nt,
O=C(c1ccccc1F)N1C[C@H]2C[C@@H](C1)c1cccc(=O)n1C2,i,i,i,i,i,nt,nt,
O=c1[nH]c(=S)n(C2CC2)c(O)c1/C=N/Nc1ccccc1,i,i,i,i,i,nt,nt,
CC(C)Nc1ccc(Nc2ccccc2)cc1,i,43.1,69.2,25.4,i,53.0,34.5,PRMT1 inh conf=69.7
O=C(NC1CN2CCC1CC2)c1cc(-c2ccc(Cl)cc2)nc2ccccc12 (stereo unspecified),nt,i,nt,i,i,nt,nt,
CCCCCC[N+](=O)[O-],i,i,i,i,i,nt,nt,
C=CCn1c(O)c(C=Nc2ccc(F)cc2)c(=O)[nH]c1=O,i,i,i,i,i,nt,nt,
CC(C)NC(=O)c1ccc(N2CC3CC(C2)c2cccc(=O)n2C3)c([N+](=O)[O-])c1 (stereo unspecified),i,i,i,i,i,nt,nt,
O=C(O)c1cc(S(=O)(=O)N2CC3CC(C2)c2cccc(=O)n2C3)ccc1F (stereo unspecified),nt,i,nt,i,i,nt,nt,
CN(C)[C@@H]1C(=O)C(C(N)=O)=C(O)[C@@]2(O)C(=O)C3=C(O)c4c(O)cccc4[C@@](C)(O)C3[C@H](O)C12 (stereo partly specified),i,68.0,42.9,36.5,i,i,i,
SMILES,GASC-1 inh,mABHD4 FP,HTRA1 inh,PRMT1 inh,SIAE inh,HTRA1 inh conf,ABHD4 confirm,others
C#CC1(OC(=O)c2ccccc2)CC(C)N(C)CC1C (stereo unspecified),i,i,i,i,i,nt,nt,
CN1CCN(c2c(C#N)c(C(F)(F)F)nn2C)CC1,i,i,i,i,i,nt,nt,
NCC1(c2ccc3c(c2)OCCO3)CCCC1,i,i,i,i,i,nt,nt,
CCN(CC)C(=O)c1ccc2c(c1)C1C(Cl)C(Sc3ccccc3[N+](=O)[O-])CC1C(C(=O)O)N2 (stereo unspecified),i,nt,78.1,nt,nt,76.7,nt,
CCCCn1c(=O)c(C(=O)Nc2ccccc2N)c(O)c2ccccc21,i,i,39.7,i,i,i,nt,
COc1ccc(-c2ccc3c(c2)CN(CC(C)C)Cc2cnnn2-3)cc1,nt,i,nt,i,i,nt,nt,
CCN1C[C@@]2(COC)C3[C@@H](OC)[C@H]4[C@@H]1[C@@]3(C1C[C@H]3[C@H](OC(=O)c5ccccc5)C1[C@]4(OC(C)=O)C[C@H]3OC)[C@@H](OC)C[C@H]2O (stereo partly specified),i,nt,nt,nt,nt,nt,nt,
CC(Cc1ccc(O)cc1)NCC(O)c1ccc(O)c(O)c1 (stereo unspecified),nt,53.0,53.6,25.2,i,53.2,60.1,PRMT1 inh conf=i
O=C(N/N=C1/CN2CCC1CC2)c1cc2ccccc2cc1O,i,38.7,54.9,i,17.2,i,i,
CN(C)[C@@H]1C(=O)C(C(N)=O)=C(O)[C@@]2(O)C(=O)C3=C(O)c4c(O)ccc(Cl)c4[C@@](C)(O)C3C[C@@H]12 (stereo partly specified),nt,60.2,39.9,27.0,i,i,i,PRMT1 inh conf=i
Cc1nc2ccccc2c(=O)n1/N=C/c1cc(Br)cc(Br)c1O,i,i,36.2,i,i,95.4,nt,
Cc1ccc2c(c1Cl)NC(C(=O)O)C1CC(Sc3ccccc3[N+](=O)[O-])C(Cl)C21 (stereo unspecified),i,nt,42.8,nt,nt,41.3,nt,
Cc1cccc(N2C(=O)NC(=O)/C(=C/c3cc4c(cc3[N+](=O)[O-])OCO4)C2=O)c1,i,39.2,40.8,28.3,i,i,i,PRMT1 inh conf=55.2
CN(C)C1C(=O)C(C(N)=O)=C(O)C2(O)C(=O)C3=C(O)c4c(O)cccc4C(C)(O)C3CC12 (stereo unspecified),i,nt,i,nt,nt,nt,nt,
CN(C)[C@@H]1C(=O)C(C(N)=O)=C(O)[C@@]2(O)C(=O)C3=C(O)c4c(O)cccc4[C@@](C)(O)[C@H]3C[C@@H]12,i,nt,nt,nt,nt,nt,nt,
